Experimental findings from PMC7127161 (Bioorganic & Medicinal Chemistry, 2014) are described below.

One data set relates to CEM cells. As to the kind of experiment: Cytostatic properties in human T-lymphocyte. In kind it is cell-based. The conditions noted are these: concentration required to reduce CEM cell proliferation by 50%. The gist of the method: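 Cytostatic assay: (5–7.5) × 104 CEM cells per well with test compound. Cells proliferate 72 h at 37 °C in humidified, CO2-controlled air, then are counted in a Coulter counter. The 50% value is the concentration that inhibits cell proliferation by 50%.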

The test system of another data set is Reverse transcriptase. As to the kind of experiment: Activity against reverse transcriptase. It is filed as biochemical. The settings on record: data not shown.
The next data set has as its system HIV-1 (NL4.3). The data set can be described thus: Anti-HIV-1 activity. In kind it is cell-based. The conditions noted are these: MT-4 cells.
A further data set concerns feline herpesvirus. As to the kind of experiment: Antiviral activity against feline herpesvirus in CrFK cell cultures. The settings on record: at 100 μM. It is filed as cell-based.
Data set [1] concerns respiratory syncytial virus (RSV). As to the kind of experiment: Antiviral activity against RSV in HeLa cell cultures. In kind it is cell-based. The settings on record: at 100 μM.
Data set [2] has as its system herpes simplex virus type 1 (HSV-1). As to the kind of experiment: Antiviral activity against HSV-1 in HEL cell cultures. It is filed as cell-based. The settings on record: at 100 μM.
In the next data set the test system is HSV-2. The data set can be described thus: Antiviral activity against HSV-2 in HEL cell cultures. In kind it is cell-based. The conditions noted are these: at 100 μM.
The test system of the next data set is influenza virus A (H3N2). It is filed as cell-based.
The next data set has as its system Punta Toro virus. The data set can be described thus: Antiviral activity against Punta Toro virus in Vero cell cultures. It is filed as cell-based. The conditions noted are these: at 100 μM.
In data set [3] the test system is vesicular stomatitis virus (VSV). In kind it is cell-based.
The next data set has as its system parainfluenza virus-3. As to the kind of experiment: Antiviral activity against parainfluenza virus-3 in Vero cell cultures. In kind it is cell-based. The settings on record: at 100 μM.
Another data set concerns reovirus-1. As to the kind of experiment: Antiviral activity against reovirus-1 in Vero cell cultures. In kind it is cell-based. The conditions noted are these: at 100 μM.
A further data set relates to influenza virus A (H1N1). In kind it is cell-based.
The next data set deals with vaccinia virus. It is filed as cell-based.
The next data set relates to Coxsackie virus B4. The data set can be described thus: Antiviral activity against Coxsackie virus B4 in HeLa cell cultures. In kind it is cell-based. The settings on record: at 100 μM.
For the next data set, the system named is feline corona virus. As to the kind of experiment: Antiviral activity against feline corona virus in CrFK cell cultures. It is filed as cell-based. The settings on record: at 100 μM.
The test system of a further data set is Sindbis virus. As to the kind of experiment: Antiviral activity against Sindbis virus in Vero cell cultures. In kind it is cell-based. The conditions noted are these: at 100 μM.
The next data set has as its system influenza virus B. It is filed as cell-based.
The next data set deals with HIV-1(IIIB). The data set can be described thus: Anti-HIV-1 activity. The conditions noted are these: CEM cells, HIV-1 and HIV-2. In kind it is cell-based. The procedure, abridged:
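CEM cells (~3 × 10^5 cells/mL) infected with HIV-1(IIIB) at 100 CCID50 per mL, with dilutions of test compound. Incubated 4–5 days at 37 °C in humidified, CO2-controlled air. Giant (syncytium) cell formation scored under the microscope. EC50 is the concentration that inhibits HIV-induced cytopathic effect by 50%.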

For the compound “(1R,2S,3S)-3-(Benzyloxycarbonyl)-2-(benzyloxycarbonylmethyl)cyclopentanol [Compound 13]”, the midpoint of cytotoxicity with CEM cells, the CC50, lay at 94 ± 4.2 µM. The “activity against reverse transcriptase” value in the data set with Reverse transcriptase is “inactive”.
In the case of `C[C@H](NP(=O)(Oc1cccc2ccccc12)O[C@@H]1CC[C@H](O)[C@H]1CO)C(=O)OCC(C)(C)C` (stereo partly drawn) [Compound 17a, (1R,2R,3S)-3-Hydroxy-2-(hydroxymethyl)cyclopentyl-1-O-naphthyl-(neopentyl-L-alaninyl)-phosphate], the “antiviral activity against HIV-1 and HIV-2 in MT-4 cell cultures (in words)” value in the data set with HIV-1 (NL4.3) is recorded as “devoid of any significant antiviral activity”.
The same measure, in the same setting: for `CCCCCOC(=O)[C@H](C)NP(=O)(Oc1ccccc1)O[C@@H]1CC[C@H](O)[C@H]1CO` (stereo partly drawn) [Compound 17b, (1R,2R,3S)-3-Hydroxy-2-(hydroxymethyl)cyclopentyl-1-O-phenyl-(pentoxy-L-alaninyl)-phosphate] the value was “devoid of any significant antiviral activity”.
Consider `OC[C@H]1[C@H](O)CC[C@@H]1O` [Compound 15, 2-hydroxymethyl-3-hydroxycyclopentanol], for which, in the data set on feline herpesvirus, the “activity against feline herpesvirus” value is on record as “did not show any measurable activity”. Also, the “activity against respiratory syncytial virus (RSV)” value in [1] was “did not show any measurable activity”. For the same compound, the “activity against herpes simplex virus type 1 (HSV-1)” value in data set [2] is listed as “did not show any measurable activity”. The “activity against HSV-2” value in the data set on HSV-2 is “did not show any measurable activity”. In the data set on influenza virus A (H3N2), the “activity against influenza virus A (H3N2)” value is listed as “did not show any measurable activity”. Also, the “activity against Punta Toro virus” value in the data set with Punta Toro virus is recorded as “did not show any measurable activity”. The “activity against vesicular stomatitis virus (VSV)” value in data set [3] is given as “did not show any measurable activity”. In addition, the “activity against parainfluenza virus-3” value in the data set with parainfluenza virus-3 is reported as “did not show any measurable activity”. Also, the “activity against reovirus-1” value in the data set on reovirus-1 is given as “did not show any measurable activity”. In addition, the “activity against influenza virus A (H1N1)” value in the data set with influenza virus A (H1N1) is “did not show any measurable activity”. In addition, the “activity against vaccinia virus” value in the data set with vaccinia virus is listed as “did not show any measurable activity”. Moreover, in the data set with Coxsackie virus B4, the “activity against Coxsackie virus B4” value was “did not show any measurable activity”. For the same compound, the “activity against reverse transcriptase” value in the data set on Reverse transcriptase was “inactive”. The “activity against feline corona virus” value in the data set with feline corona virus is “did not show any measurable activity”. Also, in the data set on Sindbis virus, the “activity against Sindbis virus” value is listed as “did not show any measurable activity”. Moreover, the “activity against influenza virus B” value in the data set on influenza virus B was “did not show any measurable activity”. Besides, the “antiviral activity against HIV-1 and HIV-2 in MT-4 cell cultures (in words)” value in the data set with HIV-1 (NL4.3) is on record as “confirmed at low micromolar concentrations”.
As to `OC[C@H]1CC(O)C[C@@H]1O` (stereo partly drawn) [Compound 14, (3S,4R)-3-hydroxy-4-hydroxymethyl cyclopentanol], the “anti-HIV-1 or anti-HIV-2 activity (in words)” value in the data set on HIV-1(IIIB) is “not active”.
In turn, “(3S,4R)-3-(Benzyloxycarbonyl)-4-(benzyloxycarbonylmethyl)cyclopentenol [Compound 11]” displayed a CC50 with CEM cells of 110 ± 4.2 µM. Further, the “anti-HIV-1 or anti-HIV-2 activity (in words)” value in the data set with HIV-1(IIIB) is reported as “not active”.
